Measurements taken from article PMC4651729 (ACS chemical neuroscience, 2015).
“Also recorded” adds a separate entry of the source. Marks after values point to notes of the source that are not given here.

Legend:
mouse DOR-1 = mouse DOR-1 (Mus musculus, UniProt P32300); experiment: [125I]BNtxA competition binding, CHO cell membranes, DOR-1; conditions: for fold higher DOR-1 affinity than corresponding 14-OH-epoxymorphinan analog: 6 vs 19, 16 vs 1, 17 vs 20; for selectivity for DOR-1 over 6TM/E11 sites: ratio of Ki; for Ki: read-out: Ki DOR-1, [125I]BNtxA 0.1 nM, CHO membranes, mouse DOR-1
How it was run: (§1)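 Membranes from CHO cells stably expressing the murine receptor clone, with no blockers, were incubated for 90 min at 25 °C in 50 mM potassium phosphate buffer (pH 7.4) with 5 mM MgSO4. Samples were then filtered on glass-fiber filters and washed with ice-cold 50 mM Tris-HCl (pH 7.4). Nonspecific binding was set with levallorphan 8 μM. Ki came from nonlinear regression. The 6TM/E11 comparison used mouse whole-brain membranes with CTAP, U50,488H and DPDPE, each at 200 nM.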

mouse KOR-1 = mouse KOR-1 (Mus musculus, UniProt P33534); experiment: [125I]BNtxA competition binding, CHO cell membranes, KOR-1; conditions: for fold higher KOR-1 affinity than corresponding 14-OH-epoxymorphinan analog: 6 vs 19, 16 vs 1, 17 vs 20; for selectivity for KOR-1 over 6TM/E11 sites: ratio of Ki; for Ki: read-out: Ki KOR-1, [125I]BNtxA 0.1 nM, CHO membranes, mouse KOR-1
How it was run: as §1

mouse MOR-1 = mouse MOR-1 (Mus musculus, UniProt P42866); experiment: [125I]BNtxA competition binding, CHO cell membranes, MOR-1; conditions: for fold higher MOR-1 affinity than corresponding 14-OH-epoxymorphinan analog: 6 vs 19, 16 vs 1, 17 vs 20; for selectivity for MOR-1 over 6TM/E11 sites: ratio of Ki; for Ki: read-out: Ki MOR-1, [125I]BNtxA 0.1 nM, CHO membranes, mouse MOR-1
How it was run: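 Mouse MOR-1 clone stably expressed in CHO cells; membranes incubated 90 min at 25 °C in 50 mM potassium phosphate buffer, pH 7.4, with 5 mM MgSO4, no blockers. Filtration through glass-fibre filters, three washes with ice-cold 50 mM Tris-HCl, pH 7.4. Nonspecific binding with 8 μM levallorphan, subtracted from total. Ki by nonlinear regression. Protein measured by Lowry method.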

CD1 mice [1] = experiment: radiant heat tail flick analgesia; assay type: in vivo, mouse; conditions: for tail flick analgesia (CI), ED50 / antinociception in vivo (in words): sc; for tail flick analgesia (CI), ED50: 30 min after dosing, mice, 95% CI or ± SEM; for fold higher analgesic potency than morphine / antinociception in vivo (in words): tail flick; for fold higher analgesic potency than morphine: systemic (sc)
6TM/E11 = 6TM/E11 (Mus musculus, UniProt P42866); assay type: binding; conditions: for fold lower 6TM/E11 affinity than 1: compared with 1; for Ki: read-out: Ki 6TM/E11, [125I]BNtxA 0.1 nM, mouse brain, CTAP, DPDPE, U50,488 blockers at 200 nM
How it was run: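 Membrane homogenates of whole brain from wild-type mice. Blockers at 200 nM: CTAP for MOR-1, U50,488H for KOR-1 and DPDPE for DOR-1.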

[2] = doses 30 times the antinociceptive ED50
mice = experiment: conditioned place preference/aversion; assay type: in vivo, mouse; conditions: 2 days; for effect of pretreatment on cocaine-conditioned place preference: 16 1 mg/kg sc 10 min prior to cocaine 10 mg/kg sc; for place conditioning response to drug alone: 16 1 mg/kg sc, morphine 10 mg/kg ip, U50,488 30 mg/kg ip, cocaine 10 mg/kg sc
[3] = system: C57BL/6J, MOR-1 KO or KOR-1 KO mice; conditions: C57BL/6J mice, sc
DOR-1 = DOR-1 (Mus musculus, UniProt P32300)
MOR-1 = MOR-1 (Mus musculus, UniProt P42866)
KOR-1 = KOR-1 (Mus musculus, UniProt P33534); experiment: [35S]GTPγS binding assay, KOR-1; assay type: biochemical
CD1 mice [4] = conditions: cited from earlier work

## O=C(N[C@@H]1C=C[C@H]2[C@H]3Cc4ccc(O)c5c4[C@@]2(CCN3CC2CC2)[C@H]1O5)c1cccc(I)c1 [Compound 16, 17-Cyclopropylmethyl-3-hydroxy-4,5α-epoxy-7,8-en-6-β-[(3′-iodo)benzamido]-morphinan]
Mouse DOR-1
  fold higher DOR-1 affinity than corresponding 14-OH-epoxymorphinan analog: 3 fold
  selectivity for DOR-1 over 6TM/E11 sites: 6 fold
  Ki: 0.08 ± 0.019 nM
Mouse KOR-1
  fold higher KOR-1 affinity than corresponding 14-OH-epoxymorphinan analog: 4.7 fold
  selectivity for KOR-1 over 6TM/E11 sites: 73 fold
  Ki: 0.0064 ± 0.002 nM
Mouse MOR-1
  fold higher MOR-1 affinity than corresponding 14-OH-epoxymorphinan analog: 5 fold
  selectivity for MOR-1 over 6TM/E11 sites: 22 fold
  Ki: 0.021 ± 0.0034 nM
CD1 mice [1]; CD1 mice, 16 0.5 mg/kg sc, J-113,397 30 mg/kg sc 15 min before, listed as 16 (MP1104)
  antinociception after pretreatment with NOP antagonist J-113,397: No change in the antinociceptive efiect; also recorded: insensitive
CD1 mice [1]; CD1 mice, 16 0.5 mg/kg sc, NTI 20 mg/kg sc 15 min before, listed as 16 (MP1104)
  antinociception after pretreatment with DOR-1 antagonist NTI: attenuated the antinociceptive effects; also recorded: partially antagonized
CD1 mice [1]; CD1 mice, 16 0.5 mg/kg sc, listed as 16 (MP1104)
  antinociception after pretreatment with both norBNI and NTI: fully prevented antinociception; also recorded: eliminated the antinociceptive response
CD1 mice [1]; CD1 mice, 16 0.5 mg/kg sc, norBNI 10 mg/kg sc 24 h before, listed as 16 (MP1104)
  antinociception after pretreatment with KOR-1 antagonist norBNI: attenuated the antinociceptive effects; also recorded: partially antagonized
CD1 mice [1]; CD1 mice, 16 0.5 mg/kg sc, β-FNA 40 mg/kg sc 24 h before, listed as 16 (MP1104)
  antinociception after pretreatment with MOR-1 antagonist β-FNA: did not alter anti-nociception; also recorded: insensitive
CD1 mice [1]
  tail flick analgesia (CI), ED50: 0.33 ± 0.09 mg/kg
CD1 mice [1]; listed as 16 (MP1104)
  fold higher analgesic potency than morphine: 15 fold
CD1 mice [1]; listed as MP1104
  fold higher analgesic potency than morphine: approximately 15 fold
6TM/E11
  fold lower 6TM/E11 affinity than 1: 3 fold
  Ki: 0.47 ± 0.009 nM
[2]
  seizures: not observed to produce seizures
mice; listed as 16 (MP1104)
  effect of pretreatment on cocaine-conditioned place preference: prevented significant place preference produced by cocaine; also recorded: prevented cocaine-conditioned place preference; also recorded: abolished cocaine preference; also recorded: effectively blocked cocaine-conditioned place preference
  place conditioning response to drug alone: neither conditioned place preference nor aversion; also recorded: did not produce conditioned place preference or aversion; also recorded: produced neither preference nor aversion; also recorded: lacks rewarding and dysphoric properties
mice; listed as MP1104
  effect of pretreatment on cocaine-conditioned place preference: prevented the reward behavior associated with cocaine
  place conditioning response to drug alone: did not cause place aversion or preference
[3]
  antinociception ED50 (95% confidence interval): 0.22 (0.17–0.29) mg/kg
DOR-1; [35S]GTPγS
  agonist efficacy at DOR-1 (in words): full agonist eficacy
DOR-1; read-out: EC50 DOR-1, [35S]GTPγS stimulation
  EC50: 0.41 ± 0.11 nM
DOR-1; relative to DPDPE at 100 nM
  Emax (% stimulation) DOR-1: 88 ± 0.38 % stimulation
MOR-1; [35S]GTPγS, listed as 16 (MP1104)
  agonist efficacy at MOR-1 (in words): full agonist eficacy; also recorded: full agonism
MOR-1; read-out: EC50 MOR-1, [35S]GTPγS stimulation
  EC50: 0.21 ± 0.03 nM
MOR-1; relative to DAMGO at 100 nM
  Emax (% stimulation) MOR-1: 103 ± 2.5 % stimulation
KOR-1; [35S]GTPγS
  agonist efficacy at KOR-1 (in words): full agonist eficacy
KOR-1; read-out: EC50 KOR-1, [35S]GTPγS stimulation
  EC50: 0.027 ± 0.002 nM
KOR-1; relative to U50,488H at 100 nM
  Emax (% stimulation) KOR-1: 104 ± 2.3 % stimulation

## COC(=O)[C@H]1[C@@H](OC(=O)c2ccccc2)C[C@@H]2CC[C@H]1N2C [cocaine, reference compound]
mice
  place conditioning response to drug alone: significant place preference

## C=CCN1CC[C@]23c4c5ccc(O)c4O[C@H]2[C@H](NC(=O)c2cccc(I)c2)C=C[C@H]3[C@H]1C5 [Compound 17, 17-Allyl-3-hydroxy-4,5α-epoxy-7,8-en-6-β-[(3′-iodo)benzamido]-morphinan]
Mouse DOR-1
  fold higher DOR-1 affinity than corresponding 14-OH-epoxymorphinan analog: 6.7 fold
  selectivity for DOR-1 over 6TM/E11 sites: 2 fold
  Ki: 0.39 ± 0.0041 nM
Mouse KOR-1
  fold higher KOR-1 affinity than corresponding 14-OH-epoxymorphinan analog: 3.6 fold
  selectivity for KOR-1 over 6TM/E11 sites: 35 fold
  Ki: 0.022 ± 0.0043 nM
Mouse MOR-1
  fold higher MOR-1 affinity than corresponding 14-OH-epoxymorphinan analog: 6.5 fold
  selectivity for MOR-1 over 6TM/E11 sites: 23 fold
  Ki: 0.034 ± 0.006 nM
CD1 mice [1]
  tail flick analgesia (CI), ED50: 0.53 (0.45, 0.59) mg/kg
  antinociception in vivo (in words): equipotent to both 1 and 20
6TM/E11
  fold lower 6TM/E11 affinity than 1: 4.9 fold
  Ki: 0.78 ± 0.1 nM
6TM/E11; compared with 20
  fold lower 6TM/E11 affinity than 20: 3.1 fold

## COc1ccc2c3c1O[C@H]1[C@H](NC(=O)c4cccc(I)c4)C=C[C@H]4[C@@H](C2)N(C)CC[C@@]341 [Compound 5, 17-Methyl-3-methoxy-4,5α-epoxy-7,8-en-6-β-[(3′-iodo)-benzamido]-morphinan]
Mouse DOR-1
  Ki: 49 ± 6.4 nM
Mouse KOR-1
  Ki: 10 ± 3.5 nM
Mouse MOR-1
  Ki: 1.2 ± 0.48 nM
CD1 mice [1]
  tail flick analgesia (CI), ED50: >10 mg/kg
6TM/E11
  Ki: 61 ± 7.7 nM

## O=C(N[C@@H]1CC[C@@]2(O)[C@H]3Cc4ccc(O)c5c4[C@@]2(CCN3CC2CC2)[C@H]1O5)c1cccc(I)c1 [Compound 1, 3-Iodobenzoyl-β-naltrexamine, reference compound]
CD1 mice [4]; introduction
  antinociception ED50: 0.39 mg/kg
Mouse DOR-1
  Ki: 0.24 ± 0.05 nM
Mouse KOR-1
  Ki: 0.03 ± 0.001 nM
Mouse MOR-1
  Ki: 0.11 ± 0.02 nM
CD1 mice [1]
  tail flick analgesia (CI), ED50: 0.39 (0.15, 0.58) mg/kg
6TM/E11
  Ki: 0.16 ± 0.04 nM

## CN1CC[C@]23c4c5ccc(O)c4O[C@H]2[C@H](NC(=O)c2cccc(I)c2)C=C[C@H]3[C@H]1C5 [Compound 6, 17-Methyl-3-hydroxy-4,5α-epoxy-7,8-en-6-β-[(3′-iodo)-benzamido]-morphinan]
Mouse DOR-1
  fold higher DOR-1 affinity than corresponding 14-OH-epoxymorphinan analog: 3 fold
  Ki: 0.88 ± 0.08 nM
Mouse KOR-1
  fold higher KOR-1 affinity than corresponding 14-OH-epoxymorphinan analog: 224 fold
  Ki: 0.21 ± 0.046 nM
Mouse MOR-1
  fold higher MOR-1 affinity than corresponding 14-OH-epoxymorphinan analog: 26 fold
  Ki: 0.037 ± 0.0051 nM
CD1 mice [1]
  tail flick analgesia (CI), ED50: 6.31 (4.6, 8.5) mg/kg
  antinociception in vivo (in words): potent antinociception
6TM/E11
  Ki: 27 ± 18 nM

## O=C(N[C@@H]1C=C[C@H]2[C@H]3Cc4ccc(O)c5c4[C@@]2(CCN3CCc2ccccc2)[C@H]1O5)c1cccc(I)c1 [Compound 15, 17-Phenethyl-3-hydroxy-4,5α-epoxy-7,8-en-6-β-[(3′-iodo)-benzamido]-morphinan]
Mouse DOR-1
  selectivity for DOR-1 over 6TM/E11 sites: 108 fold
  Ki: 0.13 ± 0.032 nM
Mouse KOR-1
  selectivity for KOR-1 over 6TM/E11 sites: 100 fold
  Ki: 0.14 ± 0.022 nM
Mouse MOR-1
  selectivity for MOR-1 over 6TM/E11 sites: 159 fold
  Ki: 0.088 ± 0.028 nM
CD1 mice [1]
  tail flick analgesia (CI), ED50: 1.3 (1.03, 2.2) mg/kg
  fold higher analgesic potency than morphine: ~ 3 fold
6TM/E11
  Ki: 14 ± 3.2 nM

## CN1CC[C@]23c4c5ccc(O)c4O[C@H]2[C@@H](O)C=C[C@H]3[C@H]1C5 [morphine, reference compound]
CD1 mice [4]
  tail flick analgesia, ED50: 4.96 ± 0.96^f mg/kg
mice
  place conditioning response to drug alone: significant conditioned place preference
